Shown is part of a subset that was picked to be rich in hits.
bCat KO growth – beta-catenin-lacking colon tumor cell growth suppression; HCT116 beta-catenin knockout viability, CellTiter-Glo, 60 h; active compounds read low; viability, % at 10 µM; 140,000 compounds, 1.5% hits;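 active means viability at or under a set limit, the compound median less 4 SD, cut at about 6% in these data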;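 further: 0% = Hyamine 1622 control at 20 µM and 100% = untreated cell control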
HUVEC prolif 384 – human endothelial cell proliferation inhibition; HUVEC proliferation, CellTiter-Glo luminescence, 72 h; active compounds read low; viability, % at 10 µM (by protocol); AID 648; 86,000 compounds, 1.1% hits;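 active means viability at or below 30%; inactive means viability above 30%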;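 further: 100% = median luminescence of DMSO-only cell control wells on each plate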
H69AR inhibit – growth inhibitors of human H69AR lung tumor cells. H69AR lung tumor viability, ATP luminescence, 72 h; active compounds read low. 85,000 compounds, 6% hits. viability, % at 10 µM;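 active means viability at or below 40%; inactive means viability above 40%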;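 further: multidrug resistant small cell line overexpressing MRP-1 efflux transporter; 100% = mean luminescence of untreated control wells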
Lung fibro prol – blocks proliferation of human lung fibroblasts. LL 47 human lung fibroblast viability, ATP luminescence; active compounds read low. viability, % at 10 µM. 85,000 compounds, 1.1% hits. AID 719;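 active means viability at or below 50% in the single dose screen; inactive means viability above 50%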;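 further: compound exposure lasted 72 h before the ATP readout; 100% = median luminescence of untreated cell-only wells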
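Test system: LL 47 human lung fibroblasts / Incubation: 72 h compound exposure at 37 °C after overnight plating / Technique: luminescent ATP detection, CellTiter-Glo / Compound dosing: 0.1% DMSO in all compound wells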
HCT116 PTEN-null – growth suppressors of cells with PTEN tumor suppressor deletion | HCT116 PTEN-null viability, CellTiter-Glo, 60 h; active compounds read low | viability, % at 10 µM | 140,000 compounds, 1.2% hits | AID 827;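 active means viability at or below a set limit, 4 SD under the median of all tested compounds, cut at about 3.7% in these data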;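 further: PTEN knockout HCT116 line with beta catenin targeted HCT116 as companion control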
An asterisk follows results filed as active; nt = no result shown.

SMILES	bCat KO growth	HUVEC prolif 384	H69AR inhibit	Lung fibro prol	HCT116 PTEN-null
Cc1ccnc(NC(=O)CN(C)S(=O)(=O)c2cccc3nsnc23)c1	99	94	75	98	107
CCCCSc1nc(SCC(=O)NCc2ccco2)c2c3c(sc2n1)COC(C)(CC)C3 (stereo unspecified)	76	nt	nt	nt	74
COc1cc2cc(/C=C/C(=O)c3ccco3)c(Cl)nc2cc1OC	18	68	7.9*	86	8
Cc1cc(C)n(-c2nc(NCc3cccnc3)c3c4c(sc3n2)COC(C)(C)C4)n1	4.5*	87	61	89	8
CCn1c(SC(C)C(=O)O)nc2sc3c(c2c1=O)CCC3 (stereo unspecified)	94	97	78	106	98
CC(=O)/C(CN1CCCCC1)=N\O	117	93	102	98	95
c1ccc(-c2nc(N3CCNCC3)nc3ccccc23)cc1	57	63	4.4*	88	40
O=c1c2c3nc4ccccc4nc3n(/N=C/c3cccs3)c2ncn1-c1ccccc1	nt	84	30*	105	nt
CCOC(=O)c1ccc(N=c2sc(C(=O)OC)cc(=O)n2CCCN2CCOCC2)cc1	6.0*	58	21*	67	8
Cc1ccc(S(=O)(=O)CCC(=O)Nc2nc3c(s2)CCCC3)cc1	16	79	24*	51	26
c1ccc(-c2nnc(-c3ccccn3)nn2)nc1	nt	80	44	100	nt
C=C(C)COc1ccc(-c2[nH]ncc2Oc2ccccc2OC)c(O)c1	89	50	1.5*	60	68
O=C1CSC(=S)N1Cc1cccnc1	3.9*	51	1.2*	36*	3.2*
c1ccc(CCc2ccccc2-c2nc(-c3cccnc3)no2)cc1	73	103	90	87	66
C=CCOC(=O)/C(=C/c1cccc2ccccc12)NC(=O)c1ccccc1	88	nt	nt	nt	88
COc1cc(/C=N/N(C)c2ccccc2)cc(Cl)c1O	61	36	16*	85	64
COc1ccc(OC(C)C(=O)N2CCc3ccccc3C2)cc1 (stereo unspecified)	32	74	25*	96	33
CC1CN(S(=O)(=O)c2ccc(C(=O)Nc3ccc(S(=O)(=O)Nc4ncccn4)cc3)cc2)CC(C)O1 (stereo unspecified)	86	nt	nt	nt	97
CCc1ccc2[nH]c(=O)c(CN(CCCN3CCOCC3)C(=O)Nc3ccccc3)cc2c1	61	73	65	95	56
O=C(NC(Nc1nc2ccc([N+](=O)[O-])cc2s1)(C(F)(F)F)C(F)(F)F)c1cccnc1	2.2*	nt	nt	nt	3.0*
CCc1cc(=O)oc2cc3occ(C)c3cc12	78	nt	nt	nt	87
O=C(Nc1ccc(C(O)(C(F)(F)F)C(F)(F)F)cc1)c1ccc(Cl)c([N+](=O)[O-])c1	1.6*	nt	nt	nt	1.8*
N#Cc1c(NC(=O)C2CC(c3ccccc3O)=NO2)sc2c1CCC2 (stereo unspecified)	92	nt	nt	nt	90
CCOC(=O)c1[nH]c2ccccc2c1NC(=S)Nc1cccc(C)c1	88	nt	nt	nt	84
Cn1c(=O)c(C(=O)Nc2cccnc2)c(O)c2ccccc21	nt	44	12*	78	nt
SMILES	bCat KO growth	HUVEC prolif 384	H69AR inhibit	Lung fibro prol	HCT116 PTEN-null
O=C(COC(=O)c1c2c(nc3ccccc13)CCCC2)Nc1ccc2c(c1)OCO2	37	68	36*	103	24
CCOC(=O)Cn1c(=O)oc2cc(S(=O)(=O)Nc3cccc(C)c3)ccc21	5.2*	83	101	101	16
COc1ccccc1-c1nc(-c2ccccn2)no1	43	60	40*	53	38
CC(C)CC(C(=O)Nc1oc(-c2ccco2)c(-c2ccco2)c1C#N)N1C(=O)c2ccccc2C1=O (stereo unspecified)	97	95	87	101	95
S=C(Nc1ccccn1)c1ccccn1	1.9*	84	1.3*	84	1.8*
O=C(NCc1ccccn1)c1ccc(CNS(=O)(=O)c2cccc(Cl)c2)cc1	86	nt	nt	nt	108
CC(C)C1C(c2ccccc2)N(C)C(c2ccccc2)CC1(O)c1ccccc1 (stereo unspecified)	26	61	20*	83	25
COCCCNC(=O)c1ccc(Cn2c(=O)[nH]c3ccccc3c2=O)cc1	56	59	23*	70	57
CCOC(=O)c1ccc2c(c1)nc(COc1ccccc1C#N)n2CC	nt	78	20*	99	nt
CC(C)CC(NC(=O)CCl)c1ccccc1 (stereo unspecified)	57	nt	nt	nt	62
CN1CCc2c(sc3c2C(=O)NC(c2cccs2)N3)C1 (stereo unspecified)	90	94	97	121	92
COc1ccc(-c2cc(C(=O)N3CC4(C)CC3CC(C)(C)C4)no2)cc1 (stereo unspecified)	44	86	83	104	38
O=C(CSC1=NS(=O)(=O)c2ccccc21)Nc1ccccc1	89	48	19*	53	104
Cc1cc(C)c2c(n1)sc1c(-c3ccccc3)c(C#N)c(N)nc12	67	nt	nt	nt	55
COc1ccc(CN2CCN(CC(O)Cn3c4ccccc4c4ccccc43)CC2)cc1 (stereo unspecified)	16	nt	nt	nt	14
Cc1ccc2nc(NC3=NCN(Cc4ccco4)CN3)nc(C)c2c1	nt	87	59	79	nt
Cc1ccc(OCCOc2ccc(Cl)cc2Cl)c([N+](=O)[O-])n1	66	nt	nt	nt	64
Oc1ccc(Br)cc1C=Nc1ccc2c3c(cccc13)CC2	59	nt	nt	nt	64
CCc1cccc(C)c1NC(=O)CNCc1ccccc1	82	nt	nt	nt	88
CCOc1cc(C(=O)Nc2cnccn2)cc(OCC)c1OCC	32	75	24*	96	29
COC(=O)C1=C(C)NC(C)=C(C(=O)OC)C1c1cc2ccc(C)cc2[nH]c1=O	83	69	20*	79	79
CCCCCCOC(=O)C[N+](C)(C)CCOC1CC2CCC1(C)C2(C)C (stereo unspecified)	34	nt	nt	nt	30
O=C(O)c1cn(-c2ccccc2)nc1-c1ccncc1	88	92	104	109	97
COc1ccc(/C=N/Nc2ncnc(Cl)c2N)cc1OC	94	nt	nt	nt	99
O=C(Nc1cccnc1)c1ccc(COc2ccccc2Cl)o1	34	45	60	80	26
SMILES	bCat KO growth	HUVEC prolif 384	H69AR inhibit	Lung fibro prol	HCT116 PTEN-null
O=C(Nc1cccc(O)c1)c1cc(S(=O)(=O)N2CCCC2)ccc1Cl	86	108	87	102	82
CS(=O)(=O)c1ccc2nc(NC(=O)CCC(=O)c3cccs3)sc2c1	79	96	40*	100	81
Cc1ccc2oc(-c3ccccc3)nc2c1	97	96	97	93	99
O=C(N/N=C/C=C\c1ccccc1[N+](=O)[O-])c1cc(-c2ccc3ccccc3c2)n[nH]1	4.7*	nt	nt	nt	5
CCOC(=O)C1CCN(CC(=O)Nc2cc(C)nn2-c2nc3ccccc3s2)CC1	75	73	28*	94	79
CCN(CC)S(=O)(=O)c1ccc(NC(=O)COC(=O)CNS(=O)(=O)/C=C/c2ccccc2)cc1	91	nt	nt	nt	95
CCCc1nnc2n1N=C(c1ccc(OC)c(OC)c1)CS2	87	84	79	73	81
O=C(Cn1c(=O)oc2cc(S(=O)(=O)N3CCCC3)ccc21)Nc1cccc(C(F)(F)F)c1	84	92	38*	99	76
CCOC(=O)Cc1c(C)nc2cc(-c3ccc(C(C)(C)C)cc3)[nH]n2c1=O	81	64	37*	55	89

Source: PubChem (SRMLSC)
